Reference: EPA's CvTdb concentration-time database

Legend:
Rat [1] = assay: concentration in plasma after dosing; settings: dosed: Isoeugenol, 70 mg/kg, oral, Male, F344/N
Rat [2] = assay: concentration in plasma after dosing; settings: 10 min; dosed: Isoeugenol; 17 mg/kg; oral; Male; F344/N
Rat [3] = assay: concentration in plasma after dosing; settings: 20 min; dosed: Isoeugenol; 17 mg/kg; oral; Male; F344/N
Rat [4] = assay: concentration in plasma after dosing; settings: dosed: Isoeugenol, 17 mg/kg, oral, Female, F344/N
Rat [5] = assay: concentration in plasma after dosing; settings: 5 min; dosed: Isoeugenol; 17 mg/kg; oral; Male; F344/N
Rat [6] = assay: concentration in plasma after dosing; settings: dosed: Isoeugenol, 70 mg/kg, oral, Male, F344/N; remark: listed apart in the source
Rat [7] = assay: concentration in plasma after dosing; settings: dosed: Isoeugenol, 17 mg/kg, oral, Female, F344/N; remark: listed apart in the source
Rat [8] = assay: concentration in plasma after dosing; settings: dosed: Isoeugenol, 17 mg/kg, oral, Female, F344/N; remark: listed apart in the source
Rat [9] = assay: concentration in plasma after dosing; settings: dosed: Isoeugenol, 70 mg/kg, oral, Male, F344/N; remark: listed apart in the source
Rat [10] = assay: concentration in plasma after dosing; settings: dosed: Isoeugenol, 17 mg/kg, oral, Female, F344/N; remark: listed apart in the source
Rat [11] = assay: concentration in plasma after dosing; settings: dosed: Isoeugenol, 17 mg/kg, oral, Female, F344/N; remark: listed apart in the source
Rat [12] = assay: concentration in plasma after dosing; settings: dosed: Isoeugenol, 17 mg/kg, oral, Female, F344/N; remark: listed apart in the source
Rat [13] = assay: concentration in plasma after dosing; settings: dosed: Tetralin, 2 mg/kg, iv, Male, Harlan Sprague Dawley
Rat [14] = assay: concentration in plasma after dosing; settings: 2 h; dosed: Tetralin; 20 mg/kg; iv; Female; Harlan Sprague Dawley
Rat [15] = assay: concentration in plasma after dosing; settings: 2 h; dosed: Tetralin; 2 mg/kg; iv; Male; F344
Rat [16] = assay: concentration in plasma after dosing; settings: dosed: Tetralin, 20 mg/kg, iv, Female, Harlan Sprague Dawley
Rat [17] = assay: concentration in plasma after dosing; settings: dosed: Tetralin, 2 mg/kg, iv, Male, Harlan Sprague Dawley; remark: listed apart in the source
Rat [18] = assay: concentration in plasma after dosing; settings: dosed: Tetralin, 20 mg/kg, iv, Female, Harlan Sprague Dawley; remark: listed apart in the source
Rat [19] = assay: concentration in plasma after dosing; settings: dosed: Tetralin, 2 mg/kg, iv, Male, F344
Rat [20] = assay: concentration in plasma after dosing; settings: dosed: Tetralin, 2 mg/kg, iv, Male, F344; remark: listed apart in the source
Rat [21] = assay: concentration in plasma after dosing; settings: dosed: Tetralin, 2 mg/kg, iv, Male, Harlan Sprague Dawley; remark: listed apart in the source
Rat [22] = assay: concentration in plasma after dosing; settings: dosed: Tetralin, 20 mg/kg, iv, Female, Harlan Sprague Dawley; remark: listed apart in the source
Rat [23] = assay: concentration in plasma after dosing; settings: dosed: Tetralin, 2 mg/kg, iv, Male, F344; remark: listed apart in the source
Rat [24] = assay: concentration in plasma after dosing; settings: dosed: Tetralin, 2 mg/kg, iv, Male, Harlan Sprague Dawley; remark: listed apart in the source
rat [25] = assay: concentration in blood after dosing; settings: dosed: styrene, 3000 ppm, dermal, duration: 4 hr, male, F344
human = assay: concentration in blood after dosing; settings: dosed: styrene, 80 ppm, inhalation, duration: 6 hr
How it was run: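 Sampling and analytical methods are those of each source and frequently went unreported. The concentration-versus-time and amount-versus-time points were compiled from published in vivo toxicokinetic studies and two structured collections. Most were digitised from plot screenshots with WebPlotDigitizer, with others copied from tables, in the reported units.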

C/C=C/c1ccc(O)c(OC)c1 [Isoeugenol]
Settings	concentration in plasma [µg/mL]
Rat [1], 2 h	0.0684
Rat [1], 2 min	0.711
Rat [4], 0.5 h	0.243
Rat [4], 8 h	0.018
Rat [6], 5 h	0.106
Rat [6], 5 min	1.02
Rat [7], 8 h	0.0318
Rat [7], 20 min	0.311
Rat [8], 5 min	0.375
Rat [8], 6 h	0.16
Rat [9], 2 min	0.0746
Rat [9], 6 h	0.0845
Rat [10], 2 h	0.0232
Rat [10], 2 min	0.0691
Rat [11], 5 h	0.0283
Rat [11], 10 min	0.43
Rat [12], 4 h	0.0285
Rat [12], 10 min	0.5

Settings	concentration in plasma [µg/mL]
Rat [2]	0.209
Rat [3]	0.105
Rat [5]	0.238

c1ccc2c(c1)CCCC2 [Tetralin]
Settings	concentration in plasma [µg/g]
Rat [13], 4 h	0.00854
Rat [13], 5 min	1.74
Rat [16], 0.25 h	11.4
Rat [16], 6 h	0.104
Rat [17], 0.75 h	0.0729
Rat [17], 12 h	0.00211
Rat [18], 1 h	0.797
Rat [18], 24 h	0.00536
Rat [19], 0.5033 h	0.216
Rat [19], 8 h	0.00356
Rat [20], 0.505 h	0.246
Rat [20], 8 h	0.00426
Rat [21], 0.5033 h	0.192
Rat [21], 8 h	0.0056
Rat [22], 0.505 h	5.59
Rat [22], 8 h	0.077
Rat [23], 1 h	0.066
Rat [23], 24 h	0.00085
Rat [24], 0.2533 h	0.406
Rat [24], 6 h	0.00586

Settings	concentration in plasma [µg/g]
Rat [14]	0.52
Rat [15]	0.0337

C=Cc1ccccc1 [styrene]
Settings	concentration in blood [µg/mL]
human, 0.7751 h	0.429
human, 2.296 h	0.742
human, 4.093 h	0.759
human, 5.217 h	0.777
human, 6.069 h	0.904
human, 6.347 h	0.484
human, 7.03 h	0.241
human, 7.933 h	0.178
human, 10.01 h	0.0922
human, 11.99 h	0.0611
human, 14.2 h	0.0524
human, 18.16 h	0.0347
human, 23.1 h	0.0267
human, 29.98 h	0.0185
human, 46.98 h	0.0101
rat [25], 0.5 h	7.76
rat [25], 1 h	7.04
rat [25], 2 h	11.5
rat [25], 3 h	7.24
rat [25], 4 h	13
